Converted amounts (≈) assume the structure as drawn.
Legend:
NCI-H460 = experiment: Growth inhibition of human NCI-H460 cells after 48 hrs by sulforhodamine B assay; format: functional; details: NCI-H460, 48 h
Summary of the method: (§1)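 NCI sulforhodamine B assay. Cells were seeded in 5% FBS/RPMI-1640 and incubated 24 h. Serial compound dilutions were then added for 48 h. Cells were fixed with trichloroacetic acid, stained with SRB and read by microplate reader. GI50 is the concentration giving 50% reduction in net protein increase, calculated from optical density data.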

KM-20L2 = experiment: Growth inhibition of human KM20L2 cells after 48 hrs by sulforhodamine B assay; format: functional; details: KM-20L2, 48 h; summary of the method: as §1
DU-145 = experiment: Growth inhibition of human DU145 cells after 48 hrs by sulforhodamine B assay; format: functional; details: DU-145, 48 h; summary of the method: as §1
Neisseria gonorrhoeae = experiment: Antibacterial activity against Neisseria gonorrhoeae ATCC 49226 by broth microdilution method; format: functional
Summary of the method: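 Broth microdilution followed NCCLS standard methods. Compounds were reconstituted in sterile DMSO and diluted in the appropriate medium immediately before testing. MIC was taken as the lowest concentration giving no visible growth (optically clear). Assays were repeated on separate days.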

MCF7 = experiment: Growth inhibition of human MCF7 cells after 48 hrs by sulforhodamine B assay; format: functional; details: MCF7, 48 h; summary of the method: as §1
BXPC-3 = experiment: Growth inhibition of human BxPC3 cells after 48 hrs by sulforhodamine B assay; format: functional; details: BXPC-3, 48 h; summary of the method: as §1
SF-268 = experiment: Growth inhibition of human SF268 cells after 48 hrs by sulforhodamine B assay; format: functional; details: SF-268, 48 h; summary of the method: as §1
P388 = experiment: Growth inhibition of mouse P388 cells after 48 hrs by Z1 Beckman/Coulter particle counter analysis; format: functional; details: P388, 48 h, read-out: ED50 (the source's name)
Summary of the method: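 Mouse P388 leukemia cells were incubated 24 h in 10% horse serum/Fisher medium, then exposed 48 h to serial compound dilutions. ED50 was calculated from cell counts on a Coulter Z1 particle counter.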

[1] = Solubility of the compound in water; format: physicochemical
Summary of the method: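 Solubility expressed as amount dissolving in 1 mL H₂O at 25 °C.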

HUVEC [2] = experiment: Antiangiogenic activity in HUVEC assessed as cell growth at 0.01 ug/ml after 24 hrs by sulforhodamine B assay relative to control; format: functional, Homo sapiens
SW-1736 = experiment: Growth inhibition of human SW1736 cells after 48 hrs by sulforhodamine B assay; format: functional; details: SW-1736, 48 h
HUVEC [3] = experiment: Antiangiogenic activity in HUVEC assessed as cell growth at 0.00001 ug/ml after 24 hrs by sulforhodamine B assay relative to control; format: functional; details: Homo sapiens, read-out: Activity
HUVEC [4] = experiment: Antiangiogenic activity in HUVEC assessed as cell growth inhibition after 48 hrs by sulforhodamine B assay; format: functional, cell-based; details: Homo sapiens
Summary of the method: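 HUVECs were grown in EGM-2 medium and tested with the standard SRB growth assay following NCI Developmental Therapeutics Program Matrigel antiangiogenesis protocols. IC50 (concentration causing 50% inhibition) was calculated from plotted data.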

[5] = Growth inhibition of human KAT4 cells after 48 hrs by sulforhodamine B assay; format: functional; details: KAT-4, 48 h
HUVEC [6] = experiment: Antiangiogenic activity in HUVEC assessed as cell growth at 0.0001 ug/ml after 24 hrs by sulforhodamine B assay relative to control; format: functional, Homo sapiens
HUVEC [7] = experiment: Antiangiogenic activity in HUVEC assessed as reduction of cord length at 0.001 ug/ml after 24 hrs by matrigel assay relative to control; format: functional, Homo sapiens; design: scale not given: the % may be the effect or the level left
Summary of the method: (§2)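 Commercial HUVECs grown in EGM-2 were seeded at 2 × 10⁵ cells/mL onto Matrigel, which had been polymerized 15 min at rt and then 30 min at 37 °C, per NCI DTP protocol. Compound was added and cells were incubated 24 h, then imaged by inverted microscopy. Cord length and junction number were scored against untreated control on a scale from − (none) to +++ (same as control), with ++ = 50% of control.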

HUVEC [8] = experiment: Antiangiogenic activity in HUVEC assessed as cell growth at 0.001 ug/ml after 24 hrs by sulforhodamine B assay relative to control; format: functional, Homo sapiens
HUVEC [9] = experiment: Antiangiogenic activity in HUVEC assessed as reduction of number of junctions at 0.001 ug/ml after 24 hrs by matrigel assay relative to control; format: functional, Homo sapiens; design: scale not given: the % may be the effect or the level left; summary of the method: as §2
[10] = Inhibition of purified tubulin assembly after 20 mins
Summary of the method: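 Purified tubulin at 10 μM in 0.8 M monosodium glutamate (pH 6.6), 0.4 mM GTP and 4% (v/v) DMSO, with varying compound concentrations. Extent of assembly was measured after 20 min at 30 °C.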

HUVEC [11] = experiment: Antiangiogenic activity in HUVEC assessed as cell growth at 0.1 ug/ml after 24 hrs by sulforhodamine B assay relative to control; format: functional, Homo sapiens; details: Homo sapiens, HUVEC, 24 h; read-out: Activity

Compound	GI50 (NCI-H460)	GI50 (KM-20L2)	GI50 (DU-145)	MIC (Neisseria gonorrhoeae)	GI50 (MCF7)	GI50 (BXPC-3)	GI50 (SF-268)	EC50 (P388)	further results
C1COCCN1.C1COCCN1.COc1ccc(/C=C\c2cc(I)c(OC)c(OC)c2)cc1OP(=O)(O)O	0.0036 µg/mL	0.24 µg/mL	0.0026 µg/mL	16 µg/mL	0.0047 µg/mL	0.21 µg/mL	0.0037 µg/mL	0.0032 µg/mL	–
COc1ccc(/C=C/c2cc(I)c(OC)c(I)c2)cc1O	3.4 µg/mL (≈ 6.69 µM)	> 10 µg/mL	5.8 µg/mL (≈ 11.4 µM)	–	0.94 µg/mL (≈ 1.85 µM)	3 µg/mL (≈ 5.9 µM)	3.3 µg/mL (≈ 6.49 µM)	> 10 µg/mL	–
COc1ccc(/C=C\c2cc(I)c(OC)c(I)c2)cc1OP(=O)(O)O.OCN(CO)CO.OCN(CO)CO	0.025 µg/mL	0.94 µg/mL	0.021 µg/mL	< 0.5 µg/mL	0.047 µg/mL	0.33 µg/mL	0.04 µg/mL	0.026 µg/mL	–
C1CCNCC1.C1CCNCC1.COc1ccc(/C=C\c2cc(I)c(OC)c(OC)c2)cc1OP(=O)(O)O	0.0036 µg/mL	0.51 µg/mL	0.0029 µg/mL	–	0.0065 µg/mL	0.32 µg/mL	0.0044 µg/mL	0.0026 µg/mL	solubility ([1]; water, read-out: solubility): ≥ 4000 µg/mL
COc1ccc(/C=C/c2cc(I)c(OC)c(OC)c2)cc1O [DIIODOCOMBSTATIN]	0.21 µg/mL (≈ 0.509 µM)	1.7 µg/mL (≈ 4.12 µM)	0.27 µg/mL (≈ 0.655 µM)	–	0.18 µg/mL (≈ 0.437 µM)	2.7 µg/mL (≈ 6.55 µM)	0.55 µg/mL (≈ 1.33 µM)	0.189 µg/mL (≈ 0.458 µM)	–
COC(=O)[C@@H](N)Cc1c[nH]c2ccccc12.COC(=O)[C@@H](N)Cc1c[nH]c2ccccc12.COc1ccc(/C=C\c2cc(I)c(OC)c(OC)c2)cc1OP(=O)(O)O	0.0034 µg/mL	0.59 µg/mL	0.003 µg/mL	4 µg/mL	0.035 µg/mL	0.26 µg/mL	0.0097 µg/mL	0.0022 µg/mL	–
COc1ccc(/C=C\c2cc(I)c(OC)c(I)c2)cc1OP(=O)([O-])[O-].[Li+].[Li+]	0.05 µg/mL	–	0.032 µg/mL	< 0.5 µg/mL	–	0.37 µg/mL	0.05 µg/mL	0.021 µg/mL	solubility ([1]; buffer): >= 4 mg/ml
COc1ccc(/C=C\c2cc(I)c(OC)c(OC)c2)cc1OP(=O)([O-])[O-].[Li+].[Li+]	0.0039 µg/mL	–	0.0043 µg/mL	–	0.0038 µg/mL	0.49 µg/mL	0.004 µg/mL	0.017 µg/mL	solubility ([1]; buffer): >= 2.4 mg/ml
C1COCCN1.C1COCCN1.COc1ccc(/C=C\c2cc(I)c(OC)c(I)c2)cc1OP(=O)(O)O	0.033 µg/mL	> 1 µg/mL	0.028 µg/mL	< 0.5 µg/mL	0.066 µg/mL	0.35 µg/mL	0.054 µg/mL	0.014 µg/mL	–
C1CCNCC1.C1CCNCC1.COc1ccc(/C=C\c2cc(I)c(OC)c(I)c2)cc1OP(=O)(O)O	0.025 µg/mL	> 1 µg/mL	0.025 µg/mL	< 0.5 µg/mL	0.07 µg/mL	0.33 µg/mL	0.041 µg/mL	0.011 µg/mL	–
COC(=O)CN.COC(=O)CN.COc1ccc(/C=C\c2cc(I)c(OC)c(I)c2)cc1OP(=O)(O)O	0.03 µg/mL	> 1 µg/mL	0.023 µg/mL	< 0.5 µg/mL	0.1 µg/mL	0.36 µg/mL	0.054 µg/mL	0.011 µg/mL	–
COC(=O)CN.COC(=O)CN.COc1ccc(/C=C\c2cc(I)c(OC)c(OC)c2)cc1OP(=O)(O)O	0.0031 µg/mL	0.32 µg/mL	0.0021 µg/mL	–	0.0044 µg/mL	0.16 µg/mL	0.0033 µg/mL	0.0026 µg/mL	solubility ([1]; water, read-out: solubility): ≥ 2000 µg/mL
COc1ccc(/C=C\c2cc(I)c(OC)c(OC)c2)cc1OP(=O)([O-])[O-].[K+].[K+]	0.0043 µg/mL	0.41 µg/mL	0.0038 µg/mL	–	0.0064 µg/mL	0.381 µg/mL	0.0057 µg/mL	0.0021 µg/mL	Activity (HUVEC [2]): 1%; GI50 (SW-1736): > 10 µg/mL; growth at 10 pg/mL (HUVEC [3]): 95%; IC50 (HUVEC [4]): 0.00025 µg/mL; GI50 [5]: 0.37 µg/mL; Activity (HUVEC [6]): 77%; Activity (HUVEC [7]): 50%; solubility ([1]; buffer): 14000 µg/mL; growth at 0.001 µg/mL (HUVEC [8]; Homo sapiens, HUVEC, 24 h, read-out: Activity): 10%; Activity (HUVEC [9]): 75%
COc1ccc(/C=C\c2cc(OC)c(OC)c(OC)c2)cc1OP(=O)([O-])[O-].[Na+].[Na+] [FOSBRETABULIN DISODIUM]	0.029 µg/mL	0.034 µg/mL	0.0072 µg/mL	–	–	0.23 µg/mL	0.036 µg/mL	0.0004 µg/mL	IC50 [10]: > 40 µM
COC(=O)[C@@H](N)Cc1c[nH]c2ccccc12.COC(=O)[C@@H](N)Cc1c[nH]c2ccccc12.COc1ccc(/C=C\c2cc(I)c(OC)c(I)c2)cc1OP(=O)(O)O	0.033 µg/mL	> 1 µg/mL	0.026 µg/mL	< 0.5 µg/mL	0.22 µg/mL	0.37 µg/mL	0.086 µg/mL	0.017 µg/mL	–
COc1ccc(/C=C\c2cc(F)c(OC)c(OC)c2)cc1O [FLUORCOMBSTATIN]	0.0032 µg/mL (≈ 0.0105 µM)	> 1 µg/mL	0.0019 µg/mL (≈ 0.00624 µM)	–	0.0027 µg/mL (≈ 0.00887 µM)	–	0.0016 µg/mL (≈ 0.00526 µM)	0.002 µg/mL (≈ 0.00657 µM)	–
COc1ccc(/C=C\c2cc(I)c(OC)c(OC)c2)cc1OP(=O)(O)O.OCN(CO)CO.OCN(CO)CO	0.004 µg/mL	0.4 µg/mL	0.0047 µg/mL	32 µg/mL	0.0048 µg/mL	0.37 µg/mL	0.0043 µg/mL	0.0029 µg/mL	–
COc1ccc(/C=C\c2cc(I)c(OC)c(OC)c2)cc1OP(=O)([O-])[O-].[Na+].[Na+]	0.017 µg/mL	> 1 µg/mL	0.011 µg/mL	–	0.018 µg/mL	0.469 µg/mL	0.018 µg/mL	0.002 µg/mL	Activity (HUVEC [2]): 14%; growth at 0.1 µg/mL (HUVEC [11]): 7%; IC50 [10]: > 40 µM; IC50 (HUVEC [4]): 0.00035 µg/mL; Activity (HUVEC [6]): 104%; solubility ([1]; buffer): 2000 µg/mL; Activity (HUVEC [8]): 5%
COc1ccc(/C=C\c2cc(O)c(OC)c(OC)c2)cc1O	0.19 µg/mL (≈ 0.628 µM)	1.2 µg/mL (≈ 3.97 µM)	0.0043 µg/mL (≈ 0.0142 µM)	–	0.49 µg/mL (≈ 1.62 µM)	2.3 µg/mL (≈ 7.61 µM)	0.0083 µg/mL (≈ 0.0275 µM)	0.26 µg/mL (≈ 0.86 µM)	–

Reference: ChEMBL document CHEMBL2021780, “Antineoplastic agents. 548. Synthesis of iodo- and diiodocombstatin phosphate prodrugs” (J Nat Prod, 2012)
